The values below come from ChEMBL document CHEMBL1136759, “Synthesis and antiviral activity of novel erythrofuranosyl imidazo[1,2-a]pyridine C-nucleosides constructed via palladium coupling of iodoimidazo[1,2-a]pyridines and dihydrofuran” (J Med Chem, 2003).

Test [1] has as its system Human betaherpesvirus 5. The test can be described thus: Antiviral activity against HCMV using plaque reduction assay; >100 indicates IC50 greater than the noted(highest) concentration tested. Type of test: functional, organism-based. The procedure, abridged: (§1)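 HFF cells in 24-well dishes infected with about 100 pfu HCMV (Towne strain) per cm2 cell sheet. After adsorption, drug in growth medium added to duplicate wells at four to eight concentrations. Incubated 7 days at 37 °C, then fixed and stained with crystal violet, and plaques counted microscopically. IC50 from linear regression of % plaque reduction versus log concentration. Means of 2–5 experiments.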

Test [2] can be described thus: Visual cytotoxicity was scored on HFF cells at time of HCMV plaque enumeration; >100 indicates IC50 greater than the noted (highest) concentration tested. Type of test: functional, cell-based. To be noted: Homo sapiens. The procedure, abridged: (§2)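 Stationary HFF cells, not affected by virus, inspected microscopically for cytotoxicity at the time of plaque counting in the 7-day, 37 °C HCMV plaque assay. Drug was in growth medium. IC50 estimated from regression of % inhibition against log concentration.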

Test [3] has as its system KB. Nature of the test: Inhibition of KB cell growth was determined; >100 indicates IC50 greater than the noted(highest) concentration tested. To be noted: Homo sapiens. The class given is functional, cell-based. The procedure, abridged:
(§3)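 KB cells seeded at 3000-5000 per well and incubated overnight. Compound added in quadruplicate at six to eight concentrations, then 48 h at 37 °C in CO2, covering about two population doublings. Cells fixed in 95% ethanol, stained with 0.1% crystal violet, dye eluted with acidified ethanol, read at 570 nm. IC50 by linear regression against log concentration.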

The test system of test [4] is Human alphaherpesvirus 1. The test can be described thus: Antiviral activity against HSV-1 using ELISA assay; >100 indicates IC50 greater than the noted (highest) concentration tested. Type of test: functional, organism-based. The method, boiled down:
(§4)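 BSC-1 cells seeded at 10000 per well in MEM(E) with 10% calf serum and incubated overnight. Drug added in quadruplicate with HSV-1 (KOS) at 100 pfu/well, then 3 days at 37 °C. Detection used HRP-conjugated rabbit anti-HSV-1 antibody with TMB substrate, read at 450 and 570 nm. IC50 from regression of % absorbance reduction versus log concentration.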

Test [5] has as its system Human betaherpesvirus 5. The test can be described thus: Antiviral activity against HCMV using plaque reduction assay; >100 indicates IC50 greater than the noted (highest) concentration tested. Type of test: functional, organism-based. The method, boiled down:
as §1

The nature of test [6]: Visual cytotoxicity was scored on HFF cells at time of HCMV plaque enumeration; >100 indicates IC50 greater than the noted(highest) concentration tested. The class given is functional, cell-based. To be noted: Homo sapiens. The procedure, abridged:
as §2

The subject of test [7] is Human alphaherpesvirus 1. Nature of the test: Antiviral activity against HSV-1 using ELISA assay. Type of test: functional, organism-based. The procedure, abridged:
as §4

Test [8] has as its system Human betaherpesvirus 5. Nature of the test: Antiviral activity against HCMV using plaque reduction assay. Type of test: functional, organism-based. The method, boiled down:
as §1

Test [9] has as its system KB. Nature of the test: Inhibition of KB cell growth was determined. Type of test: functional, cell-based. To be noted: Homo sapiens. The procedure, abridged: as §3
The nature of test [10]: Visual cytotoxicity was scored on HFF cells at time of HCMV plaque enumeration. To be noted: Homo sapiens. Type of test: functional, cell-based. The method, boiled down:
as §2

As to `O[C@@H]1[C@H](O)CO[C@@H]1c1c(Cl)nc2ccc(Cl)cn12`, the IC50 (in the test on Human betaherpesvirus 5 [1]; in [2]; with KB [3]; in the test on Human alphaherpesvirus 1 [4]) was greater than 100 µM throughout.

Take `O[C@@H]1[C@H](O)CO[C@@H]1c1c(Cl)nc2cc(Cl)c(Cl)cn12`: the IC50 in the test with Human betaherpesvirus 5 [1] and with Human alphaherpesvirus 1 [4] was greater than 100 µM throughout.

Take `O[C@@H]1C(c2c(Cl)nc3cc(Cl)c(Cl)cn23)OC[C@@H]1O` (some centres not stated): the 50% inhibitory concentration (IC50) (in the test on Human betaherpesvirus 5 [5]; in test [2]; in the test with KB [3]; in the test on Human alphaherpesvirus 1 [4]) was greater than 100 µM in each case.

As to `O[C@@H]1COC(c2c(Cl)nc3ccc(Cl)cn23)[C@@H]1O` (single isomer, unassigned), the IC50 (in [6]; in the test with Human betaherpesvirus 5 [1]; in the test with KB [3]; with Human alphaherpesvirus 1 [4]) was greater than 100 µM throughout.

Take `O[C@@H]1[C@H](O)CO[C@@H]1c1c(Cl)nc2cc(Cl)c(Cl)cn12` (stereo in doubt; 15a): the half-maximal inhibitory concentration (IC50) in the test with Human alphaherpesvirus 1 [7] was 24 µM; in the test on Human betaherpesvirus 5 [8], 8 µM; in test [2], greater than 100 µM; with KB [3], greater than 100 µM.

With `O[C@@H]1[C@H](O)CO[C@@H]1c1c(Cl)nc2cc(Cl)c(Cl)cn12` (stereo in doubt; 20), the IC50 stood at 14 µM in the test on Human alphaherpesvirus 1 [7] (Human alphaherpesvirus 1), 2.9 µM in the test on Human betaherpesvirus 5 [8], 68 µM with KB [9] and 100 µM in [10].
